# Screens deposited in PubChem by several laboratories.
# The list is not random: actives were taken first. Their share in the collection is about 2.7%.
# SDO1 yeast rescue – compounds rescuing growth of sdo1-depleted yeast, bone marrow failure model; S. cerevisiae sdo1-depleted JHY4D growth rescue, OD600 30 h; stronger effect = higher value; pdr5 snq2 efflux-pump mutant strain; z-score at 10 µM; 0.21% of 140,000 active; AID 817;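 active = z-score above 3 at both the 24 hr and the 30 hr optical density reads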;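 note: z-score against mean and SD of all compound wells on the same plate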
# RAM network inh – blocks the yeast RAM network; S. cerevisiae dse1pr::URA3 reporter, 5-FOA growth OD615, 2 d; analog-sensitive cbk1-as2 kinase mutant strain; inhibition, % at 50 µM; 1.8% of 190,000 active;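 active = inhibition above a set limit, 3 SD over mean compound inhibition, cut at about 8.4% in these data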;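 note: 0% = DMSO-only wells with no growth and 100% = 10 µM 1-NA-PP1 full growth; inhibition rescues growth on 5-FOA so higher OD means more RAM inhibition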
# Yeast lifespan up – extends the lifespan of yeast; S. cerevisiae growth with nicotinamide, OD615; deaD strain in restrictive glucose medium; inhibition of the nicotinamide effect, % at 10 µM; 0.68% of 130,000 active;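 active = inhibition above a set limit, placed 3 SD over the median of all compounds, cut at about 26% in these data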;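 note: 0% = nicotinamide-treated wells and 100% = cells grown without nicotinamide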
#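 Measured by: optical density (absorbance) at 615 nm; System: modified budding yeast, DeaD strain; Medium: restrictive CSMM-D dextrose medium; Timing: 4 h preincubation then 48 h treatment at 30 °C.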
# Yeast growth inh – reduces growth of yeast BB579 in restrictive medium; 0.51% of 140,000 active; inhibition, % at 10 µM; S. cerevisiae BB579 growth, OD615, 48 h;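 active = inhibition above a set limit, 3 SD over the mean compound inhibition, cut at about 44% in these data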
#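 System: Saccharomyces cerevisiae DeaD strain BB579, replicative lifespan model yeast | Buffer or medium: Restrictive glucose-based CSMM-D medium | Times: 4 h preincubation and 48 h exposure at 30 °C | Detection: OD615 turbidity measurement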
# An asterisk follows results filed as active; x = no result shown.
SMILES,SDO1 yeast rescue,RAM network inh,Yeast lifespan up,Yeast growth inh
Cc1onc(-c2ccccc2Cl)c1C(=O)NC(=S)Nc1ccccc1F,x,11.2*,x,x
Cc1ccc2nc(-c3ccc(NC(=O)COC(=O)c4ccco4)cc3)sc2c1,0.16,3.5,-0.3,-29.7
COc1ccc(CCNc2oc(COc3ccc(Br)cc3)nc2C#N)cc1OC,-1.25,10.0*,-1.6,-62.9
C/C(N)=C(/C#N)C(=O)CSc1nc(C2CCCCC2)n(-c2ccccc2)n1,-1.57,-0.3,58.6*,12.5
CCOc1cc(OCC)cc(C(=O)NC(=S)Nc2cccc(C(F)(F)F)c2)c1,-1.28,11.3*,-4.9,-36.5
Cn1c2ccccc2c2cc(C(=O)O)ccc21,0.08,2.9,-11.7,76.9*
CCOC(=O)c1sc(NC(=O)CSc2nnc(C)s2)c(C(=O)OCC)c1C,-0.45,2.0,-4.1,7.3
CCCCn1c(=O)c2c(O)cc(=O)oc2c2ccccc21,-1.57,2.5,43.0*,-34.3
O=C(Nc1ccccn1)c1c(O)c2cccc3c2n(c1=O)CCC3,0.55,-0.8,0.3,-18.5
c1cnc(N2CCN(Cc3c[nH]c4ccccc34)CC2)nc1,0.78,0.7,-6.0,-30.7
COc1cc(/C=C2/SC(=S)N(c3ccccc3)C2=O)ccc1Oc1nc(N2CCOCC2)nc(N2CCOCC2)n1,-0.68,9.3*,-0.7,-43.8
O=C(O)c1cccc(Cn2cccn2)c1,0.35,2.0,4.9,-39.1
O=C(CN1CCOCC1)NCCNC(=O)CN1CCOCC1,-0.23,0.4,0.0,-60.3
CCOC(=O)N1CCN(C(=O)CCn2c(=S)[nH]c3ccsc3c2=O)CC1,x,3.9,x,x
CCOc1ccc(/C=C/C(=O)NCc2ccccc2)cc1,-0.05,0.8,-5.3,-22.0
CCN(CC)C(=O)CSc1nnc([C@H](CCSC)NC(=O)OC(C)(C)C)o1,0.13,1.0,-9.1,-24.5
CCOC(=O)c1sc2ccccc2c1OC(=O)c1ccccc1OC,-0.71,10.4*,16.4,-25.5
O=C(c1ccc2nc(N3CCCCC3)sc2c1)N1CCN(Cc2ccc3c(c2)OCO3)CC1,0.11,0.3,-11.2,3.9
Cc1ccc(NC(=O)CCN2C(=O)c3ccncc3C2=O)cc1,-0.36,1.6,-17.5,-49.9
COC(=O)c1c(NC(=O)c2ccccc2)sc(C(=O)c2ccccc2)c1C,-1.11,3.9,-9.3,-9.6
O=C(O)COc1ccc(NC(=O)c2ccc(NC(=O)c3ccco3)cc2)cc1,x,4.2,x,x
CC(=O)NCCNC(=O)c1oc2ccccc2c1CSc1ncn[nH]1,x,0.7,x,x
Cc1cc(C)n(CCc2nc(-c3ccc(-c4ccccc4)cc3)cs2)n1,-0.01,8.7*,1.5,-45.1
CCOC(=O)c1cc(OC(=O)c2ccccc2OC)n(-c2ccccc2)n1,-0.07,1.1,21.9,-2.9
CC1=Nc2ccccc2/C1=C/c1sc(=S)n(-c2cccc(C(=O)O)c2)c1O,x,10.0*,x,x
SMILES,SDO1 yeast rescue,RAM network inh,Yeast lifespan up,Yeast growth inh
O=C(CCSCCc1ccccn1)Nc1c(F)c(F)c(F)c(F)c1F,0.79,2.4,27.2*,-26.5
CCOC(=O)CCc1c(C)nc2ncnn2c1C,0.79,0.5,-16.8,-23.5
Cc1ccc(-n2c(C)cc(C(=O)COC(=O)c3ccc[nH]c3=O)c2C)cc1C,-0.91,0.8,-12.5,99.2*
O=C(O)c1cccc(N/N=C/c2cc(Br)cc(Br)c2O)c1,-0.27,7.1,2.3,-41.3
O=C(NCC1CCCO1)c1ccc2c(=O)n(CC3CCCO3)c(SCC(=O)N3CCCC3)nc2c1 (stereo not drawn),x,1.8,x,x
COc1ccc(-c2nc(C#N)c(NCc3ccc(F)cc3)o2)cc1OC,-1.96,8.9*,-13.2,-6.8
COc1ccc(NC(=O)COC(=O)Cc2ccc(-c3ccccc3)cc2)c(OC)c1,-0.54,7.3,-0.4,-20.9
O=C(Nc1ccc(-c2nc3ccccc3[nH]2)cc1)c1ccc(N2C(=O)CCC2=O)cc1,0.97,9.1*,-1.8,3.8
O=C(NCc1ccccc1)c1ccc(Br)cc1,x,1.2,x,x
CCOc1ccc(Br)cc1-c1noc(-c2cccs2)n1,-0.73,8.8*,-18.6,-33.2
COc1ccc(-c2[nH]ncc2-c2ccc(Cl)cc2)c(O)c1,-2.36,-1.9,-36.9,73.4*
COCCCn1c(SCC(=O)c2ccccc2)nc2ccccc2c1=O,x,5.9,x,x
CC(C)N(C)CCOC(=O)/C=C/c1ccccc1,1.08,1.4,1.0,7.8
COCCn1c(SCC(=O)c2ccccc2)nc2ccccc2c1=O,x,9.8*,x,x
CCOC(=O)c1[nH]c2cc3c(cc2c1NC(=O)CN1CCC2(CC1)OCCO2)OCO3,-0.25,-0.3,-21.2,-9.9
COc1ccc(OC)c(-c2csc(NC(=O)Cc3cccs3)n2)c1,x,8.6*,x,x
CNC(=S)N(Cc1ccc(OC)cc1)C1CC(=O)N(c2ccc(OC)cc2)C1=O (stereo not drawn),-0.54,10.4*,x,-26.6
COC(=O)/C(=C\c1ccc2c(c1)c1ccccc1n2C)NC(=O)c1ccccc1,-0.57,8.6*,0.0,-11.7
CCCCCCc1ccc(-c2ncc(N)cn2)cc1,-2.89,1.4,-31.5,97.5*
O=C(CN1C(=O)NC2(CCc3ccccc3C2)C1=O)Nc1ccc(Cl)cc1F (stereo not drawn),-0.79,7.0,5.2,-35.2
CCc1ccc2c(c1)C1(C(=O)N2)N2CCCC2C(C(=O)c2ccc3ccccc3c2)C12C(=O)Nc1ccccc12 (stereo not drawn),-0.01,3.5,2.6,-21.4
Cc1ccc(/C=N/NC(=O)Cn2cnc3ccccc32)o1,0.78,2.0,-7.7,-32.7
COc1ccc(/C=N/NC(=O)Nc2cccc3nsnc23)cc1OC,1.42,3.4,-4.5,0.2
CC(C)Nc1nnc(SCC(=O)Nc2ccc(F)cc2)s1,-0.33,0.7,-12.9,-17.9
Cc1sc(NC(=O)c2ccco2)c(C(c2cccnc2)N2CCN(c3ccc(F)cc3)CC2)c1C (stereo not drawn),-2.66,8.4*,0.4,-3.3
SMILES,SDO1 yeast rescue,RAM network inh,Yeast lifespan up,Yeast growth inh
O=C(Cn1c(=O)oc2cc(S(=O)(=O)N3CCCCC3)ccc21)N1CCc2ccccc2C1,-1.15,4.7,-8.8,-56.6
O=C(Nc1nccs1)c1c(O)c2cccc3c2n(c1=O)CCC3,-2.35,0.9,29.8*,-23.4
O=c1cc(O)c2c(=O)n(-c3ccccc3)c3c(c2o1)CCCCCC3,-0.87,1.2,46.5*,-6.7
CCOCc1c(C(=O)OCC(=O)Nc2ccc(C)c(S(=O)(=O)N(C)C)c2)oc2ccccc12,-0.39,8.7*,-4.3,-46.8
CCCCCCCCNC(=O)c1cnsn1,1.32,-1.2,-1.6,19.7
Cc1ccc(Oc2cc(NC(=O)CCCn3nc([N+](=O)[O-])cc3C)cc([N+](=O)[O-])c2)cc1,-0.7,9.5*,0.5,-41.3
O=C(C1=C(O)C(=O)N(c2ncccn2)C1c1ccc(Cl)c(Cl)c1)c1ccco1 (stereo not drawn),1.08,0.1,18.2,-21.0
